Data reported in ChEMBL document CHEMBL3108689, “Stilbenes as κ-selective, non-nitrogenous opioid receptor antagonists” (J Nat Prod, 2014).

Columns and labels:
[1] = molecular target: Delta-type opioid receptor (Homo sapiens) (UniProt P41143); assay: Competitive antagonist activity against human delta opioid receptor overexpressed in CHO cells assessed as inhibition of DPDPE-stimulated [35S]GTP-gamma-S binding by liquid scintillation counting; assay type: functional, cell-based
Procedure, shortened: (§1)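 CHO cells overexpressing human μ, δ or κ opioid receptor; membrane homogenates (20–40 μg protein) incubated 1 h at room temperature with 0.1 nM [35S]GTP-γ-S and 1 μM GDP in 50 mM HEPES pH 7.4, in duplicate. Agonist concentration–response curves run with or without one test-compound concentration (screen at 10 μM). Filtration, scintillation counting, normalized to basal; EC50 by four-parameter logistic; Ke = [L]/(DR − 1).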

[2] = molecular target: Mu-type opioid receptor (Homo sapiens) (UniProt P35372); assay: Competitive antagonist activity against human Mu opioid receptor overexpressed in CHO cells assessed as inhibition of DAMGO-stimulated [35S]GTP-gamma-S binding by liquid scintillation counting; assay type: functional, cell-based; procedure, shortened: as §1
[3] = molecular target: Kappa-type opioid receptor (Homo sapiens) (UniProt P41145); assay: Competitive antagonist activity against human kappa opioid receptor overexpressed in CHO cells assessed as inhibition of U69,593-stimulated [35S]GTP-gamma-S binding by liquid scintillation counting; assay type: functional, cell-based; procedure, shortened: as §1
[4] = organism: Homo sapiens; assay: Selectivity ratio of Ke(app) for human Mu opioid receptor to ratio of Ke(app) for human kappa opioid receptor
[5] = organism: Homo sapiens; assay: Selectivity ratio of Ke(app) for human delta opioid receptor to ratio of Ke(app) for human kappa opioid receptor

Structure (SMILES) | Ke [1] | Ke [2] | Ke [3] | Ratio [4] | Ratio [5]
COc1cc(/C=C/c2ccc(OC)c(O)c2CC=C(C)C)c(C/C=C(\C)CCC=C(C)C)c(OC)c1 | > 10 µM | > 10 µM | > 10 µM | – | –
COc1cc(/C=C/c2ccc(OC)c(OC)c2CC=C(C)C)c(C/C=C(\C)CCC=C(C)C)c(OC)c1 | > 10 µM | > 10 µM | > 10 µM | – | –
CC(C)=CCC/C(C)=C/Cc1c(O)cc(O)cc1/C=C/c1ccc(O)c(O)c1CC=C(C)C | 2.9 µM | 0.57 µM | 0.2 µM | 2.9 | 14.5
COc1cc(/C=C/c2cc(O)c(O)c(CC=C(C)C)c2)c(C/C=C(\C)CCC=C(C)C)c(OC)c1 | > 10 µM | > 10 µM | 0.15 µM | > 67 | > 67
COc1cc(/C=C/c2ccc(O)c(O)c2)c(C/C=C(\C)CCC=C(C)C)c(OC)c1 | > 10 µM | > 10 µM | > 10 µM | – | –
CC(C)=CCC/C(C)=C/CC/C(C)=C/Cc1c(O)cc(/C=C/c2ccc(O)cc2)cc1O | 6 µM | 3 µM | 9 µM | 0.33 | 0.67
CC(C)=CCC/C(C)=C/Cc1c(O)cc(O)cc1/C=C/c1ccc(O)c(O)c1 | > 10 µM | > 10 µM | > 10 µM | – | –
CC(C)=CCc1c(O)cc(/C=C/c2ccc(O)c(O)c2)cc1O | > 10 µM | > 10 µM | > 10 µM | – | –
CC(C)=CCc1c(O)cc(/C=C/c2ccc(O)cc2)cc1O | > 10 µM | > 10 µM | > 10 µM | – | –
COc1cc(/C=C/c2ccc(OC)c(OC)c2)c(C/C=C(\C)CCC=C(C)C)c(OC)c1 | > 10 µM | > 10 µM | > 10 µM | – | –
CC(C)=CCC/C(C)=C/Cc1c(O)cc(/C=C/c2ccc(O)c(O)c2)cc1O | > 10 µM | > 10 µM | > 10 µM | – | –
